# Bioassay records as filed in PubChem BioAssay.
# In the library only some 2.6% were active in any assay of this set; here they are far more common.
# V1R ag counter: activates human V1a receptor in oxytocin agonist counter-screen; CHO-V1R cells, Fluo-8 calcium fluorescence, agonist mode; 0% DMSO, 100% 3 nM vasopressin; activation, % at 3 µM; 320,000 tested, 0.25% active; P37288;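 active = activation above the mean activation of all tested compounds plus 3 SD, per screening run, cut at about 20% in these data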;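 also: signal is peak over basal fluorescence ratio across a 100 second FLIPR read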
# Target sequence (P37288 whole entry, looked up): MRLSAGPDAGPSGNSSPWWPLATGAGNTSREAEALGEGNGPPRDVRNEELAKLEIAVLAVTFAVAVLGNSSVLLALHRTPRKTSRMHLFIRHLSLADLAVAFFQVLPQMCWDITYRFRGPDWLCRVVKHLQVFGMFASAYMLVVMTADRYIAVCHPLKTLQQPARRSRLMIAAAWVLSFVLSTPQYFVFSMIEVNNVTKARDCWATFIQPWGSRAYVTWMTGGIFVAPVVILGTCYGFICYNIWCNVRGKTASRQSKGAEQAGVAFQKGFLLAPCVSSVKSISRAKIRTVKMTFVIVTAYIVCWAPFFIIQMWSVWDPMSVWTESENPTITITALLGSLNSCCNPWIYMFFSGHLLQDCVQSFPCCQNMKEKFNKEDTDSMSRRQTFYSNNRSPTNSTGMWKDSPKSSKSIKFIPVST
# CHO parental Ca: signal in parental CHO cells, OX1R antagonist counter-screen | parental CHO-K1, ATP-induced calcium, Fluo-8 fluorescence | 330,000 tested, 0.63% active | AID 463079 | inhibition, % at 5.6 µM;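 active = inhibition above that plate's mean sample inhibition plus 3 SD, cut at about 26% in these data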;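 also: 0% = ATP-challenged DMSO wells and 100% = DMSO wells without ATP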
#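 Assay system – parental CHO cells · Reagent – ATP stimulus · Detection – intracellular calcium via Fluo-8 no-wash fluorescent dye · Evaluation – percent inhibition of ATP-evoked calcium rise, normalized to controls · Controls – ATP wells versus no-ATP DMSO wells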
# OXTR potentiate: potentiates the human oxytocin receptor response | P30559 | CHO-OTR cells, Fluo-8 calcium fluorescence, potentiator mode; 0% = oxytocin EC15, 100% = EC100 | activation, % at 3 µM | 320,000 tested, 0.061% active | AID 2445;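 active = activation above that plate's cutoff, the mean activation of tested compounds plus 3 SD, cut at about 6.6% in these data, passing the limit was not always enough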;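 also: 100% uses oxytocin at 75 nM as the full agonist control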
#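 test system = CHO-OTR cells, human receptor | compound = single-point 3.0 µM | schedule = 6 min compound pre-incubation at room temperature, 100 s kinetic read | signal = Fluo-8 no-wash calcium dye fluorescence, excitation 470-495 nm, emission 515-575 nm | repeats = single well per compound, singlicate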
# OXTR ag: agonists of human oxytocin receptor; P30559; CHO-OTR cells, Fluo-8 calcium fluorescence; normalized: DMSO 0%, oxytocin 100%; activation, % at 3 µM; 320,000 tested, 0.32% active;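 active = activation above the mean of all tested compounds plus 3 SD, cutoff set per screening run, cut at about 20% in these data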;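 also: peak over basal fluorescence ratio from a 100 s FLIPR kinetic read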
# OX1R antag-1: human HCRTR1 antagonism | O43613 | CHO/OX1R cells, Fluo-8 calcium fluorescence, orexin A | inhibition, % at 5 µM | 330,000 tested, 0.43% active;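 active = inhibition above its plate's threshold, mean inhibition of all tested compounds on the plate plus 3 SD, cut at about 37% in these data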;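 also: 0% = orexin A challenge wells and 100% = SB-334867-A antagonist wells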
# OX1R antag-2: blocks the human orexin 1 receptor | O43613 | AID 485270 | 330,000 tested, 1.8% active | OX1R-expressing cells, FRET antagonist read-out | inhibition, % at 6.6 µM; in the data active = inhibition mostly above about 38%, no sharp cut-off; inactive = mostly below about 40%;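 also: 0% = agonist challenge alone and 100% = reference antagonist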
# * marks the source's active call; other numbers are inactive results; x = not tested or not shown.
SMILES,V1R ag counter,CHO parental Ca,OXTR potentiate,OXTR ag,OX1R antag-1,OX1R antag-2
Cc1cnccc1CNC(=O)CC1C(=O)NCCN1CC(C)(C)C (centres undefined),1,-5,-21,0,-14,17
O=C(Nc1c(Cl)ccc2nsnc12)c1ccc([N+](=O)[O-])o1,0,-6,-13,0,2,57*
O=c1c2ccccc2oc2cc(C#CC3(O)CCCCC3)ccc12,0,-34,-11,-2,-20,61*
COc1ccc(C(=O)N/N=C/c2ccc3cccc(OCc4ccccc4)c3n2)cc1,1,-35,-16,-1,-24,76*
O=C(CSCC(=O)N1CCCc2ccccc21)Nc1nc(-c2ccccc2)cs1,3,-1,-8,0,-24,33*
CCOc1ccccc1NC(=O)CSc1nnc(-c2ccccc2Cl)n1Cc1ccco1,-1,-1,-1,0,-20,69*
CCN1CCN(c2ccc(Cl)cc2NC(=O)c2ccc(-n3nc(C)cc3C)cc2)CC1,4,-13,-4,4,-20,10
CC(NC(=O)c1cc(COc2ccc3ncccc3c2)on1)c1ccc(F)cc1 (centres undefined),13,51*,-15,19,43*,56
O=C(COC(=O)c1c(Cl)cccc1Cl)NCC1CCCO1 (centres undefined),0,-5,-10,0,3,8
Cc1ccccc1OCCNc1cc(N2CCN(CCO)CC2)ccc1[N+](=O)[O-],10,-3,-10,17,6,27
N/C(=N\OC(=O)c1cccc(Cn2cc(C(F)(F)F)ccc2=O)c1)c1ccccc1,2,46*,-10,2,48*,4
Cc1ccc2nsnc2c1S(=O)(=O)NC1CC1,-1,2,-2,0,3,14
COc1ccc(OCC(O)CNC(C)c2ccccc2)cc1 (centres undefined),1,-23,-1,4,-18,4
COc1ccc(C(=O)c2cnc(/N=C/N(C)C)s2)cc1,3,4,-4,1,-10,46*
Cc1ccc(S(=O)(=O)Nc2ccc(SC(F)F)cc2)c(C)c1,1,43*,-2,-2,2,-12
O=C(N/N=C/c1cccc(OC2CSC2)c1)c1ccccc1O,13,12,-23,13,1,72*
CN(CC(=O)Nc1cccc(F)c1)C(=O)CSc1nc2ccccc2s1,0,-15,-9,0,-26,24
CN(CC(=O)Nc1cccc(F)c1)C(=O)CSc1ccccc1F,-1,4,-4,0,-11,12
CCOC(=O)c1sc(NC(=O)Nc2cccc(Cl)c2)cc1C,14,34*,-14,18,36,47*
O=C(Nc1cccnc1Cl)c1cc(-c2cccc(O)c2)on1,3,14,-1,4,-10,2
CC(C)n1c(-c2ccco2)csc1=Nc1cccnc1,4,48*,-20,5,36,74*
COc1cc2ccccc2cc1C(=O)Nc1ccc(Cc2ccncc2)cc1,5,38*,-9,9,45*,21
O=[N+]([O-])c1c(Nc2ccc(O)cc2)cc(Cl)c2nonc12,-2,61*,-11,-2,76*,99*
CC1CC(C)CN(C(=O)CNC(=O)c2ccc3ccccc3c2)C1 (centres undefined),3,-10,-1,1,-18,74*
CCCCN1C(=O)/C(=C/C=C2\N(C)c3ccccc3C2(C)C)SC1=S,16,32,-15,7,51*,1
SMILES,V1R ag counter,CHO parental Ca,OXTR potentiate,OXTR ag,OX1R antag-1,OX1R antag-2
O=C(NC(c1cccnc1)C(F)(F)F)c1cc(COc2ccc3c(c2)CCCC3)on1 (centres undefined),9,42*,-4,4,19,10
COc1cc(C(C)=O)ccc1OCC(=O)N(CCC1=CCCCC1)c1c(N)n(Cc2ccccc2)c(=O)[nH]c1=O,0,-8,-17,-1,-32,6
CCCCN(C(=O)c1ccc(S(=O)(=O)N(CC)CC)cc1)c1c(N)n(CCC)c(=O)[nH]c1=O,0,-12,-6,0,-3,9
Cc1cccc(-c2nc(CS(=O)CC(=O)N3CC(C)CC(C)C3)c(C)o2)c1 (centres undefined),2,-23,-2,0,-19,6
O=C(c1ccc(CSc2nc3ccncc3[nH]2)cc1)N1CCN(c2cccc(Cl)c2)CC1,8,73*,-11,7,22,34*
Cc1ccc(NC2=CC(=O)C(=O)c3ccccc32)c(C)c1,0,-14,-7,-2,-19,13
O=C1CCCC(O)=C1N=Nc1cccc(S(=O)(=O)N2CCOCC2)c1,0,-9,-8,0,-16,8
CC(C)(C)c1nc(NC(=O)Nc2ccccc2)sc1Br,6,47*,-13,3,60*,24
COc1c2ccoc2c(OC[C@@H](O)C(C)(C)O)c2oc(=O)ccc12,0,-14,-3,1,8,62*
COc1ccc(CNc2nc(NCc3ccc(OC)c(OC)c3)n(C(=O)c3cccs3)n2)cc1OC,2,6,-3,2,-1,44*
CCOc1ccc(OCCNC(=O)C(NC(=O)c2c(F)cccc2F)C(C)C)cc1 (centres undefined),0,-20,2,-2,-31,7
CCC(Oc1ccccc1C)C(=O)N1CCCN(C)CC1 (centres undefined),0,-9,3,1,-6,8
O=C(Cc1c(Cl)cccc1Cl)OCC(=O)N1CCOCC1,2,-9,-5,2,-3,2
CCOc1ccc(-c2c(C(=O)N/N=C/c3ccc(OC)cc3)nnn2-c2nonc2N)cc1,27*,-24,-4,37*,-18,24
OC(CNCC(c1ccc(Cl)cc1Cl)c1c[nH]c2ccccc12)c1ccccc1 (centres undefined),5,33*,-6,9,17,3
CC(=O)NS(=O)(=O)c1ccc(Nc2ccc([N+](=O)[O-])c3nonc23)cc1,4,3,1,2,-8,76*
O=S(=O)(NCc1csc(-c2cccnc2)n1)c1ccc2c(c1)OCCO2,3,-12,-20,1,-1,72*
CCCCN(CC(=O)NCCOC)C(=O)Cn1nnc2ccccc21,1,-1,-1,1,-5,15
Cc1ccc(C(C)C)c(OCC(=O)NNC(=O)Cc2ccc(S(=O)(=O)N3CCOCC3)s2)c1,1,-27,-2,1,-15,10
Cc1cc(C(=O)CSc2nc(N)cc(=O)[nH]2)c(C)n1-c1ccc(OC(F)F)cc1,1,38*,-4,-1,19,20
O=C(CCSc1ccc(F)cc1)NNC(=O)c1ccc([N+](=O)[O-])cc1,3,-9,-7,3,-15,20
C#CCN1C(=O)S/C(=C/C=C/c2ccc(N(C)C)cc2)C1=O,24*,72*,-12,35*,79*,21
CCN(CC)c1ccc2c(C)c(Cl)c(=O)oc2c1,-2,-19,-7,-3,-22,16
